This is an account of results in ChEMBL document CHEMBL1140739, “Modulation of cellular apoptosis with apoptotic protease-activating factor 1 (Apaf-1) inhibitors” (2008).

Calls of active or inactive are those of the source. No cut-off for these calls is given here. Starred links: 1 amine or outer side, 2 acyl side, 3 side chain; linkers in the order of their positions; H or OH if unused. Non-standard residues stand in square brackets, D forms with d. Residues, ends and D or L forms follow the SMILES beside them. N(2,4-Cl2-phenethyl)Gly = O=C(O)CNCCc1ccc(Cl)cc1Cl; X1 = O=C(CN(CCC(c1ccccc1)c1ccccc1)[*:1])[*:2]

Assay [1] has as its system SAOS-2. Description: Antiapoptotic activity against human Saos2 cells assessed as cell recovery at 5 uM after 24 hrs by flow cytometry. The format is functional.
Assay [2] deals with SAOS-2. Description: Inhibition of apoptosome activity in human Saos2 cells assessed as inhibition of caspase 3 at 5 uM after 24 hrs by fluorimetric DEVDase assay. The format is functional. Particulars: SAOS-2, 24 h. In outline: (§1)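 Apoptosis was induced with doxorubicin in PBS (HeLa 2 µg/mL, 3 × 10⁵ cells/plate; U-2 OS 2.5 µg/mL, 3.5 × 10⁵ cells/plate) or with doxycycline 2 µg/mL (Saos-2, tet-ON Bax, 2 × 10⁵ cells/plate). Compound was added 30 min later at 5 µM, and cells were harvested at 24, 48 or 72 h. Lysis was by PIPES/KCl/EDTA/MgCl₂/DTT buffer with three freeze-thaw cycles. Protein was equalized by BCA, then 20 µM Ac-DEVD-afc was added in PBS with 10% glycerol, 0.1 mM EDTA and 2 mM DTT. Fluorescence was read at 37 °C (ex 400, em 508 nm) as ΔFU/min; mean ± SE, n > 3.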

Assay [3] relates to U2OS. Description: Antiapoptotic activity against human U2OS cells assessed as inhibition of doxorubicin-induced cell death by flow cytometry. It counts as functional, cell-based.
In assay [4] the test system is U-937. Description: Cytotoxicity against human U937 cells after 24 hrs by MTT assay. It counts as functional, cell-based. In outline:
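U937 cells in RPMI 1640 with 10% FCS and 2 mM L-glutamine were seeded at 2.5 × 10³ or 4 × 10³ cells/well and settled for 24 h. Filter-sterilized compounds were added at final 1, 5 and 10 µM (polymer conjugate at 20, 50 and 100 µM drug equivalent) for 19 h. MTT was then added for a further 5 h, giving 24 h total exposure. Formazan was dissolved in DMSO and read at 570 nm; mean ± SE, n > 3.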

The subject of assay [5] is U2OS. Description: Antiapoptotic activity against human U2OS cells assessed as inhibition of doxorubicin-induced cell death after 24 hrs by flow cytometry. It counts as functional, cell-based.
Assay [6] concerns SAOS-2. Description: Antiapoptotic activity against human Saos2 cells assessed as inhibition of doxycyclin-induced cell death at 1 uM by flow cytometry. The format is functional.
Assay [7] concerns U-937. Description: Antiapoptotic activity against human U937 cells assessed as inhibition of doxorubicin-induced cell death after 24 hrs by flow cytometry. The format is functional, cell-based.
Assay [8] deals with SAOS-2. Description: Inhibition of apoptosome activity in human Saos2 cells assessed as inhibition of caspase 3 after 24 hrs by fluorimetric DEVDase assay. It counts as functional, cell-based.
Assay [9] concerns U2OS. Description: Inhibition of apoptosome activity in human U2OS cells assessed as inhibition of caspase 3 at 5 uM after 48 hrs by fluorimetric DEVDase assay. The format is functional. In outline:
as §1

The next assay relates to A549. Description: Antiapoptotic activity against human A549 cells assessed as inhibition of doxorubicin-induced cell death after 24 hrs by flow cytometry. It counts as functional, cell-based.
For assay [10], the system named is HeLa. Description: Antiapoptotic activity against human HeLa cells assessed as inhibition of doxorubicin-induced cell death after 24 hrs by flow cytometry. It counts as functional, cell-based.
Assay [11] has as its system SAOS-2. Description: Antiapoptotic activity against human Saos2 cells assessed as inhibition of doxycyclin-induced cell death after 24 hrs by flow cytometry. It counts as functional, cell-based.
Assay [12] relates to HeLa. Description: Inhibition of apoptosome activity in human HeLa cells assessed as inhibition of caspase 3 at 5 uM after 48 hrs by fluorimetric DEVDase assay. The format is functional. The gist of the method:
as §1

On to `COc1ccccc1CCN(CC(N)=O)C(=O)C1CC(=O)N(CCc2ccc(Cl)cc2Cl)CC(=O)N1CCC(c1ccccc1)c1ccccc1` (stereo unspecified), for which, in the assay on SAOS-2 [1], the Activity was found to be 41%. The inhibition at 5 µM with SAOS-2 [2] was found to be 1%.

For `CC(C)C[C@H](NC(=O)[C@H](C)NC(=O)[C@H](CCCCN)NC(=O)[C@@H](NC(=O)[C@@H](N)CS)[C@@H](C)O)C(=O)NCC(=O)N[C@@H](CS)C(=O)NCC(=O)NCC(=O)N[C@@H](Cc1ccc(O)cc1)C(=O)NCC(=O)N[C@@H](CCCNC(=N)N)C(=O)N[C@@H](CCCCN)C(=O)N[C@@H](CCCCN)C(=O)N[C@@H](CCCNC(=N)N)C(=O)N[C@@H](CCCNC(=N)N)C(=O)N[C@@H](CCC(N)=O)C(=O)N[C@@H](CCCNC(=N)N)C(=O)N[C@@H](CCCNC(=N)N)C(=O)N[C@@H](CCCNC(=N)N)C(=O)N(CCc1ccc(Cl)cc1Cl)CC(=O)N(CCC(c1ccccc1)c1ccccc1)CC(=O)N(CCc1ccc(Cl)cc1Cl)CC(N)=O` (H-CTKALGCGGYGRKKRRQRRR[N(2,4-Cl2-phenethyl)Gly][X1][N(2,4-Cl2-phenethyl)Gly]-NH2), the outcome in the assay on U2OS [3] was inactive. In addition, in the assay on U-937 [4], the Activity result was “Toxic”.

`CCCCN(CC(N)=O)C(=O)C1CC(=O)N(CCc2ccc(Cl)cc2Cl)CC(=O)N1CCC(c1ccccc1)c1ccccc1` (stereo unspecified): the Activity in the assay on SAOS-2 [1] amounted to 2%. Also, the inhibition at 5 µM with SAOS-2 [2] was found to be 45%.

For `NC(=O)CN(CCc1ccc(Cl)cc1Cl)C(=O)C1CC(=O)N(CCc2ccc(Cl)cc2Cl)CC(=O)N1CCC(c1ccccc1)c1ccccc1` (stereo unspecified), the result in the assay on U2OS [5], with U-937 [7], with SAOS-2 [8], in the assay with A549, in the assay with U2OS [3] and in the assay with HeLa [10] was Active. The result in the assay with SAOS-2 [11] was Active. Besides, in the assay on SAOS-2 [6], the inhibition at 1 µM stood at 60%. For the same compound, the inhibition at 5 µM is 50% in the assay with U2OS [9], 53% with SAOS-2 [2] and 60% with HeLa [12]. The Activity in the assay on SAOS-2 [1] was 50%; in the assay with U-937 [4], “Not toxic”.

`CC[C@H](C)[C@H](NC(=O)[C@H](CCCCN)NC(=O)[C@@H](NC(=O)[C@H](CCC(N)=O)NC(=O)[C@@H](N)CCCNC(=N)N)[C@@H](C)CC)C(=O)N[C@@H](Cc1c[nH]c2ccccc12)C(=O)N[C@@H](Cc1ccccc1)C(=O)N[C@@H](CCC(N)=O)C(=O)N[C@@H](CC(N)=O)C(=O)N[C@@H](CCCNC(=N)N)C(=O)N[C@@H](CCCNC(=N)N)C(=O)N[C@@H](CCSC)C(=O)N[C@@H](CCCCN)C(=O)N[C@@H](Cc1c[nH]c2ccccc12)C(=O)N[C@@H](CCCCN)C(=O)N[C@@H](CCCCN)C(=O)NCC(=O)NCC(=O)N(CCc1ccc(Cl)cc1Cl)CC(=O)N(CCC(c1ccccc1)c1ccccc1)CC(=O)N(CCc1ccc(Cl)cc1Cl)CC(N)=O`: the Activity entry in the assay with U-937 [4] was “Toxic”.

For the compound `CC(=O)NCCN(CC(N)=O)C(=O)C1CC(=O)N(CCc2ccc(Cl)cc2Cl)CC(=O)N1CCC(c1ccccc1)c1ccccc1` (stereo unspecified), the Activity in the assay with SAOS-2 [1] is 12%. Also, the inhibition at 5 µM in the assay with SAOS-2 [2] came to 21%.

`NC(=O)CN(C(=O)C1CC(=O)N(CCc2ccc(Cl)cc2Cl)CC(=O)N1CCC(c1ccccc1)c1ccccc1)C1CC1` (stereo unspecified): the Activity in the assay with SAOS-2 [1] is 10%. For the same compound, in the assay with SAOS-2 [2], the inhibition at 5 µM worked out at 16%.

On to `NC(=O)CN(CCc1ccc(F)cc1)C(=O)C1CC(=O)N(CCc2ccc(Cl)cc2Cl)CC(=O)N1CCC(c1ccccc1)c1ccccc1` (stereo unspecified), for which the Activity with SAOS-2 [1] is 57%. The inhibition at 5 µM in the assay with SAOS-2 [2] came to 34%.

Regarding `NC(=O)CN(CC1CCCO1)C(=O)C1CC(=O)N(CCc2ccc(Cl)cc2Cl)CC(=O)N1CCC(c1ccccc1)c1ccccc1` (stereo unspecified), the Activity in the assay on SAOS-2 [1] is given as 9%.

In the case of `NC(=O)CN(CCc1ccc(Cl)cc1)C(=O)C1CC(=O)N(CCc2ccc(Cl)cc2Cl)CC(=O)N1CCC(c1ccccc1)c1ccccc1` (stereo unspecified), the Activity in the assay with SAOS-2 [1] is 23%. In addition, in the assay with SAOS-2 [2], the inhibition at 5 µM was found to be 2%.

On to `NC(=O)CN(CCc1ccccc1F)C(=O)C1CC(=O)N(CCc2ccc(Cl)cc2Cl)CC(=O)N1CCC(c1ccccc1)c1ccccc1` (stereo unspecified), for which the Activity in the assay on SAOS-2 [1] is 16%. The inhibition at 5 µM in the assay on SAOS-2 [2] was found to be 51%.
